{"data": "Published values pooled from the literature", "note": "Each line is one published result; the experiments were not run side by side."}
{"Structure (SMILES)": "Cc1cc(S(=O)(=O)N[C@H]2CC[C@H](N3CCN(CC4CCN(c5cccc6c5n(C)c(=O)n6C5CCC(=O)NC5=O)CC4)CC3)CC2)ccc1Nc1ncc(C(F)(F)F)c(N2CCC[C@](C)(O)C2)n1 (stereo partly drawn)", "tested on": "MDCK", "test system": "Caco-2", "setting": "1 µM, 2 h, pH 7.4", "endpoint": "Papp A→B", "result": "0.7 ×10⁻⁶ cm/s"}
{"Structure (SMILES)": "CN(C)CCOc1ccc2c(=O)c3c([nH]c2c1)CCCC3", "test": "metabolic stability", "test system": "mouse, liver microsomes", "setting": "1 µM, pH 7.4", "endpoint": "half-life", "result": "0.572 h"}
{"Structure (SMILES)": "Cc1ccc(C=CC(=O)c2ccc(NC(=O)CN3CCN(c4ccc(Cl)cc4)CC3)cc2)cc1", "tested on": "MCF-10A", "test": "cell growth or viability, MTT", "setting": "50 µM, 96 h", "endpoint": "viability", "result": "89%"}
{"Structure (SMILES)": "O=c1c2c([nH]c3cccc(Oc4ccc(OC(F)(F)F)cc4)c13)CCCC2", "test": "metabolic stability", "test system": "mouse, liver microsomes", "setting": "1 µM, pH 7.4", "endpoint": "half-life", "result": "0.198 h"}
{"Structure (SMILES)": "C[C@H]1Oc2cc(cnc2N)-c2c(nn(C)c2C#N)CN(C)C(=O)c2ccc(F)cc21", "test system": "male Sprague-Dawley rat, brain", "setting": "oral, 10 mg/kg, 24 h, single dose", "endpoint": "concentration", "result": "16.4 ng/g"}
{"Structure (SMILES)": "COc1ccc(N2CCN(CC(=O)Nc3ccc(C4=NN(C(C)=O)C(c5ccc(Br)cc5)C4)cc3)CC2)cc1 (stereo not drawn)", "tested on": "MCF-10A", "test": "cell growth or viability, MTT", "setting": "50 µM, 96 h", "endpoint": "viability", "result": "86%"}
{"Structure (SMILES)": "COc1nc(-c2cccc(-c3ccccc3)c2C)ccc1CNCCNC(=O)CCCCCCCCCCC(=O)N1CCN(CCNC(=O)c2cc3c(=O)n4cccc(C)c4nc3n(CCc3cccs3)c2=N)CC1", "test system": "male Sprague-Dawley rat, plasma", "setting": "oral, 40 mg/kg", "endpoint": "half-life", "result": "6.8 h"}
{"Structure (SMILES)": "Cc1cc(S(=O)(=O)N[C@]2(C)C[C@H](N3CCN(CC4CCN(c5ccc6c(c5F)n(C)c(=O)n6C5CCC(=O)NC5=O)CC4)CC3)C2)ccc1Nc1ncc(C(F)(F)F)c(N2CCC[C@](C)(O)C2)n1 (stereo partly drawn)", "tested on": "MDCK", "test system": "Caco-2", "setting": "1 µM, 2 h, pH 7.4", "endpoint": "Papp A→B", "result": "3.2 ×10⁻⁶ cm/s"}
{"Structure (SMILES)": "COc1ccc(N2CCN(CC(=O)Nc3ccc(C4=NN(C(C)=O)C(c5ccccc5)C4)cc3)CC2)cc1 (stereo not drawn)", "tested on": "MCF-10A", "test": "cell growth or viability, MTT", "setting": "50 µM, 96 h", "endpoint": "viability", "result": "87%"}
{"Structure (SMILES)": "O=c1c2ccc(OCc3cccc(OC(F)(F)F)c3)cc2[nH]c2ccc(Cl)c(F)c12", "test": "metabolic stability", "test system": "mouse, liver microsomes", "setting": "1 µM, pH 7.4", "endpoint": "half-life", "result": "> 1 h"}
{"Structure (SMILES)": "Cc1cc(S(=O)(=O)N[C@H]2CC[C@H](CN3CCN(c4cccc(NC5CCC(=O)NC5=O)c4)CC3)CC2)ccc1Nc1ncc(C(F)(F)F)c(N2CCC[C@](C)(O)C2)n1 (stereo partly drawn)", "tested on": "MDCK", "test system": "Caco-2", "setting": "1 µM, 2 h, pH 7.4", "endpoint": "Papp A→B", "result": "2.9 ×10⁻⁶ cm/s"}
{"Structure (SMILES)": "O=c1c2ccc(OCc3ccc(C(F)(F)F)cc3)cc2[nH]c2cc(Cl)cc(F)c12", "test": "metabolic stability", "test system": "mouse, liver microsomes", "setting": "1 µM, pH 7.4", "endpoint": "half-life", "result": "> 1 h"}
{"Structure (SMILES)": "COc1ccc(N2CCN(CC(=O)Nc3ccc(C(=O)C=Cc4ccc(C)cc4)cc3)CC2)cc1", "tested on": "MCF-10A", "test": "cell growth or viability, MTT", "setting": "50 µM, 96 h", "endpoint": "viability", "result": "90%"}
{"Structure (SMILES)": "O=c1c2ccc(OCc3cccc(OC(F)(F)F)c3)cc2[nH]c2cc(Cl)cc(F)c12", "test": "metabolic stability", "test system": "mouse, liver microsomes", "setting": "1 µM, pH 7.4", "endpoint": "half-life", "result": "> 1 h"}
{"Structure (SMILES)": "Cc1cc(S(=O)(=O)NC2CC(N3CCN(CC4CCN(c5ccc6c(c5F)n(C)c(=O)n6C5CCC(=O)NC5=O)CC4)CC3)C2)ccc1Nc1ncc(C(F)(F)F)c(N2CCCC(C)(O)C2)n1 (stereo not drawn)", "tested on": "MDCK", "test system": "Caco-2", "setting": "1 µM, 2 h, pH 7.4", "endpoint": "Papp A→B", "result": "1.9 ×10⁻⁶ cm/s"}
{"Structure (SMILES)": "COc1ccc(-c2nn(-c3ccccc3)cc2C=Nc2c(N)nc(S)nc2O)cc1", "tested on": "MCF-10A", "test": "cell growth or viability", "setting": "48 h", "endpoint": "CC50", "result": "> 40 µM"}
{"Structure (SMILES)": "O=c1c2c([nH]c3cc(Oc4cccc(OC(F)(F)F)c4)ccc13)CCCC2", "test": "metabolic stability", "test system": "mouse, liver microsomes", "setting": "1 µM, pH 7.4", "endpoint": "half-life", "result": "> 1 h"}
{"Structure (SMILES)": "CNS(=O)(=O)c1ccc(Nc2ncc3cc(Cl)c(=O)n(C4CCCC4)c3n2)c(C)c1", "tested on": "MDCK", "test system": "Caco-2", "setting": "1 µM, 2 h, pH 7.4", "endpoint": "Papp A→B", "result": "3.6 ×10⁻⁶ cm/s"}
{"Structure (SMILES)": "CC(=O)N1N=C(c2ccc(NC(=O)CN3CCN(c4ccc(Cl)cc4)CC3)cc2)CC1c1ccc(Cl)cc1Cl (stereo not drawn)", "tested on": "MCF-10A", "test": "cell growth or viability, MTT", "setting": "50 µM, 96 h", "endpoint": "viability", "result": "91%"}
{"Structure (SMILES)": "Nc1nc(S)nc(O)c1N=Cc1cn(-c2ccccc2)nc1-c1ccccc1", "tested on": "MCF-10A", "test": "cell growth or viability", "setting": "48 h", "endpoint": "CC50", "result": "> 30 µM"}
{"Structure (SMILES)": "Cc1cc(S(=O)(=O)NC2CC(N3CCN(CC4CCN(c5cccc6c5n(C)c(=O)n6C5CCC(=O)NC5=O)CC4)C4(CC4)C3)C2)ccc1Nc1ncc(C(F)(F)F)c(N2CCC[C@](C)(O)C2)n1 (stereo partly drawn)", "tested on": "MDCK", "test system": "Caco-2", "setting": "1 µM, 2 h, pH 7.4", "endpoint": "Papp A→B", "result": "0.7 ×10⁻⁶ cm/s"}
{"Structure (SMILES)": "COc1ccc(N2CCN(CC(=O)Nc3ccc(C4=NN(C(C)=O)C(c5cc(OC)c(OC)c(OC)c5)C4)cc3)CC2)cc1 (stereo not drawn)", "tested on": "MCF-10A", "test": "cell growth or viability, MTT", "setting": "50 µM, 96 h", "endpoint": "viability", "result": "91%"}
{"Structure (SMILES)": "O=c1c2ccccc2[nH]c2cc(Oc3ccc(OC(F)(F)F)cc3)ccc12", "test": "metabolic stability", "test system": "mouse, liver microsomes", "setting": "1 µM, pH 7.4", "endpoint": "half-life", "result": "0.448 h"}
{"Structure (SMILES)": "O=C(CN1CCN(c2ccc(Cl)cc2)CC1)Nc1ccc(C(=O)C=Cc2ccccc2)cc1", "tested on": "MCF-10A", "test": "cell growth or viability, MTT", "setting": "50 µM, 96 h", "endpoint": "viability", "result": "85%"}
{"Structure (SMILES)": "O=c1c2cc(F)c(Oc3ccc(OC(F)(F)F)cc3)cc2[nH]c2cc(Cl)cc(F)c12", "test": "metabolic stability", "test system": "mouse, liver microsomes", "setting": "1 µM, pH 7.4", "endpoint": "half-life", "result": "> 1 h"}
{"Structure (SMILES)": "Cc1cc(S(=O)(=O)NC2CC(N3CCN(CC4CCN(c5ccc(NC6CCC(=O)NC6=O)cc5C)CC4)CC3)C2)ccc1Nc1ncc(C(F)(F)F)c(N2CCC[C@](C)(O)C2)n1 (stereo partly drawn)", "tested on": "MDCK", "test system": "Caco-2", "setting": "1 µM, 2 h, pH 7.4", "endpoint": "Papp A→B", "result": "3.5 ×10⁻⁶ cm/s"}
{"Structure (SMILES)": "COc1ccc(N2CCN(CC(=O)Nc3ccc(C(=O)C=Cc4ccc(Br)cc4)cc3)CC2)cc1", "tested on": "MCF-10A", "test": "cell growth or viability, MTT", "setting": "50 µM, 96 h", "endpoint": "viability", "result": "90%"}
